Measured values pooled from the literature.
Target: Serine/threonine-protein kinase N2 (PKN2, Homo sapiens, UniProt Q16513)

Compound | assay | conditions | remaining binding
CN([C@@H]1CCc2c(CC(=O)O)c3cc(S(C)(=O)=O)ccc3n2C1)S(=O)(=O)c1ccc(F)cc1 | cell-free assay, competition with immobilised ligand | 1 µM | 100%
O=C(c1ccc(Nc2nccc(-c3cc4ccccc4s3)n2)cc1)N1CCC(N2CCCC2)CC1 | binding, competition with immobilised ligand | 1 µM | 45%
C[C@@H]1CCN(c2nccc(-c3cnn4ncccc34)n2)C1 | binding | 1 µM | 71%
COc1cccc(CNC(=O)c2nc3scc(COCc4ccc(C(=O)O)cc4)c3c(=O)[nH]2)c1 | cell-free assay, competition with immobilised ligand | 1 µM | 98%
Nc1ncc2c(n1)-c1c([nH]c3ccc(C#CC4CC4)cc13)CCCC2 | binding, competition with immobilised ligand | 1 µM | 72%
O=C(NCc1ncc(C(F)(F)F)cc1Cl)c1ccc2c(c1)C1(CCS(=O)(=O)CC1)[C@@H](C1CC1)N2S(=O)(=O)c1ccc(F)cc1 | cell-free assay, competition with immobilised ligand | 1 µM | 68%
O=C(NCCCN1CCOCC1)c1ccc(Nc2ncc(Cl)c(-c3ccc(Cl)s3)n2)cc1 | binding, competition with immobilised ligand | 1 µM | 36%
F[C@@H]1CCN(c2nccc(-c3cnn4ncccc34)n2)C1 | binding | 1 µM | 100%
O=C(NCCCC1CCCCC1)c1ccc(CNC(=O)c2cnn(-c3ccccc3)c2C(F)(F)F)cc1 | cell-free assay, competition with immobilised ligand | 0.1 µM | 100%
CNC(=O)[C@@H]1CC[C@@H](n2c(-c3ccc4cnccc4c3)nc3ccc(C(=O)NCc4cccc(C(N)=O)c4)cc32)C1 | binding, competition with immobilised ligand | 1 µM | 94%
N[C@@H]1CCN(c2nccc(-c3cnn4ncccc34)n2)C1 | binding | 1 µM | 100%
c1cncc(-c2cccc(Nc3nccc(NC4CCCCC4)n3)c2)c1 | binding, competition with immobilised ligand | 10 µM | 43%
CN(C)c1nccc(-c2cnc3ncccn23)n1 | binding | 1 µM | 93%
COc1cnc(Nc2cccc(S(N)(=O)=O)c2)nc1N1CCN(c2ccccc2)CC1 | binding, competition with immobilised ligand | 1 µM | 100%
Cc1c(NC(=O)c2cc(C(N)=O)nc3cc(F)ccc23)c(C(F)(F)F)nn1Cc1ccc(C#N)cc1 | cell-free assay, competition with immobilised ligand | 1 µM | 81%
Cc1cnn2ncc(-c3ccnc(N(C)C)n3)c2c1 | binding | 1 µM | 94%
O=C(NCC1CCOCC1)c1n[nH]cc1NC(=O)c1c(F)cccc1F | binding, competition with immobilised ligand | 1 µM | 89%
O=C(c1ccc(Nc2ncc(Cl)c(-c3cc4ccccc4s3)n2)cc1)N1CCC(N2CCCC2)CC1 | binding, competition with immobilised ligand | 1 µM | 11%
CN(c1nccc(-c2cnn3ncccc23)n1)C1CC1 | binding | 1 µM | 89%
Cn1nc(C(=O)NCc2ccc(C(=O)O)cc2)cc1-c1ccc2[nH]ccc2c1 | cell-free assay, competition with immobilised ligand | 0.1 µM | 100%
CN(C)c1nccc(-c2cnn3ncccc23)n1 | binding | 1 µM | 100%
C[C@@H]1CN(c2cc(-c3nn(C)c4ccc(OC5(C)CC5)cc34)ncn2)C[C@H](C)O1 | cell-free assay, competition with immobilised ligand | 1 µM | 100%
